In ChEMBL document CHEMBL5303300, “EUbOPEN Chemogenomics Library - Multiplex” (2023):
Several values for one entry are separate records, joined by “and”; a condition that tells them apart may be missing. Equal values may be shown once.

Tested on: HEK-293T
Test: Multiplex assay against HEK293T
Format: toxicity, cell-based
Conditions: human, number of replicates 2
How it was run: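 Imaging took place on a CQ1 microscope at 37°C and 5% CO2 once compound had been added to live cells stained at seeding with Hoechst33342, BioTracker Green Microtubule Cytoskeleton Dye, MitoTracker Red and Annexin V Alexa Fluor 680. CellPathfinder machine-learning gating classed cells as Hoechst high-intensity objects or normal cells, classed normal cells as having healthy, pyknosed or fragmented nuclei, and classed pyknosed cells as mitotic or apoptotic. Tubulin, mitochondrial-mass and membrane-permeability phenotypes are per cents of the healthy-nucleus cells.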

[1] = 12 h, 1 µM, compound concentration 1 uM
[2] = 12 h, 10 µM, compound concentration 10 uM
[3] = 24 h, 1 µM, compound concentration 1 uM
[4] = 24 h, 10 µM, compound concentration 10 uM
[5] = 48 h, 1 µM, compound concentration 1 uM
[6] = 48 h, 10 µM, compound concentration 10 uM

Cc1cc(C2CCCNC2)ccc1Nc1ncc(Br)c(NCc2cccc3c2C(C)(C)C(=O)N3)n1 (stereo unspecified)
Population Apoptotic (%) [1]: 54%
Population Fragmented Nuclei (%) [1]: 4% and 2%
Population Healthy Nuclei (%) [1]: 88% and 83%
Population Hoechst High Intensity Objects (%) [1]: 12% and 15%
Population Membrane Permeable-Phenotype (%) [1]: 2% and 1%
Population Mitochondria Different-Phenotype (%) [1]: 46% and 53%
Population Mitotic Cells (%) [1]: 45%
Population Normal (%) [1]: 87% and 84%
Population Pyknosed Nuclei (%) [1]: 7% and 13%
Population Tubulin-Different-Phenotype (%) [1]: 94% and 92%
Total Cell Count [1]: 482 and 397
Population Apoptotic (%) [2]: 79% and 80%
Population Fragmented Nuclei (%) [2]: 5% and 6%
Population Healthy Nuclei (%) [2]: 89%
Population Hoechst High Intensity Objects (%) [2]: 13% and 15%
Population Membrane Permeable-Phenotype (%) [2]: 6% and 2%
Population Mitochondria Different-Phenotype (%) [2]: 44% and 59%
Population Mitotic Cells (%) [2]: 20%
Population Normal (%) [2]: 86% and 84%
Population Pyknosed Nuclei (%) [2]: 5% and 4%
Population Tubulin-Different-Phenotype (%) [2]: 95%
Total Cell Count [2]: 520 and 580
Population Apoptotic (%) [3]: 67% and 55%
Population Fragmented Nuclei (%) [3]: 8% and 5%
Population Healthy Nuclei (%) [3]: 84% and 87%
Population Hoechst High Intensity Objects (%) [3]: 14% and 13%
Population Membrane Permeable-Phenotype (%) [3]: 1%
Population Mitochondria Different-Phenotype (%) [3]: 39% and 34%
Population Mitotic Cells (%) [3]: 32% and 44%
Population Normal (%) [3]: 85% and 86%
Population Pyknosed Nuclei (%) [3]: 7% and 6%
Population Tubulin-Different-Phenotype (%) [3]: 89% and 88%
Total Cell Count [3]: 567 and 602
Population Apoptotic (%) [4]: 75% and 80%
Population Fragmented Nuclei (%) [4]: 4% and 8%
Population Healthy Nuclei (%) [4]: 89% and 85%
Population Hoechst High Intensity Objects (%) [4]: 17% and 18%
Population Membrane Permeable-Phenotype (%) [4]: 8% and 0%
Population Mitochondria Different-Phenotype (%) [4]: 53% and 64%
Population Mitotic Cells (%) [4]: 25% and 20%
Population Normal (%) [4]: 82% and 81%
Population Pyknosed Nuclei (%) [4]: 5%
Population Tubulin-Different-Phenotype (%) [4]: 97% and 95%
Total Cell Count [4]: 550 and 640
Population Apoptotic (%) [5]: 26% and 35%
Population Fragmented Nuclei (%) [5]: 12% and 9%
Population Healthy Nuclei (%) [5]: 84% and 87%
Population Hoechst High Intensity Objects (%) [5]: 18% and 20%
Population Membrane Permeable-Phenotype (%) [5]: 2%
Population Mitochondria Different-Phenotype (%) [5]: 13% and 17%
Population Mitotic Cells (%) [5]: 73% and 65%
Population Normal (%) [5]: 81% and 79%
Population Pyknosed Nuclei (%) [5]: 3% and 2%
Population Tubulin-Different-Phenotype (%) [5]: 73% and 85%
Total Cell Count [5]: 832 and 880
Population Apoptotic (%) [6]: 74% and 87%
Population Fragmented Nuclei (%) [6]: 10% and 12%
Population Healthy Nuclei (%) [6]: 77% and 70%
Population Hoechst High Intensity Objects (%) [6]: 16% and 24%
Population Membrane Permeable-Phenotype (%) [6]: 2% and 3%
Population Mitochondria Different-Phenotype (%) [6]: 65% and 68%
Population Mitotic Cells (%) [6]: 25% and 12%
Population Normal (%) [6]: 83% and 75%
Population Pyknosed Nuclei (%) [6]: 12% and 16%
Population Tubulin-Different-Phenotype (%) [6]: 91%
Total Cell Count [6]: 517 and 572

CS(=O)(=O)c1ccc(C(=O)Nc2cccc(COc3ccc(Br)cc3CN[C@H]3CCC[C@@H]3O)c2)c(Cl)c1.O=CO
Population Apoptotic (%) [1]: 63% and 58%
Population Healthy Nuclei (%) [1]: 76% and 80%
Population Mitotic Cells (%) [1]: 36% and 41%
Population Normal (%) [1]: 91% and 92%
Total Cell Count [1]: 550 and 522
Population Apoptotic (%) [2]: 66% and 59%
Population Healthy Nuclei (%) [2]: 84% and 88%
Population Mitotic Cells (%) [2]: 33% and 40%
Population Normal (%) [2]: 91% and 90%
Total Cell Count [2]: 631 and 603
Population Apoptotic (%) [3]: 55% and 58%
Population Healthy Nuclei (%) [3]: 80% and 83%
Population Mitotic Cells (%) [3]: 44% and 41%
Population Normal (%) [3]: 90%
Total Cell Count [3]: 792 and 800
Population Apoptotic (%) [4]: 60% and 67%
Population Healthy Nuclei (%) [4]: 85% and 79%
Population Mitotic Cells (%) [4]: 39% and 32%
Population Normal (%) [4]: 91% and 87%
Total Cell Count [4]: 623 and 546
Population Apoptotic (%) [5]: 20% and 29%
Population Healthy Nuclei (%) [5]: 86% and 87%
Population Mitotic Cells (%) [5]: 79% and 70%
Population Normal (%) [5]: 91% and 92%
Total Cell Count [5]: 1777 and 1587
Population Apoptotic (%) [6]: 60% and 78%
Population Healthy Nuclei (%) [6]: 86% and 80%
Population Mitotic Cells (%) [6]: 40% and 21%
Population Normal (%) [6]: 89% and 90%
Total Cell Count [6]: 671 and 634
